Consider seven molecules from article PMC12216437 (Scientific Reports, 2025).

The test system of data set [1] is E. coli ATCC 8739. Briefly: Resistance development assay. It is filed as cell-based. As to conditions: for fold increase in MIC: E. coli ATCC 8739, sub-MIC exposure; for MIC: Escherichia coli, ATCC8739.
In data set [2] the test system is E. coli ATCC 8739. The data set is described as follows: Thermal and trypsin sensitivity. The data set is classed as cell-based. To be noted: for MIC, 80 °C: E. coli ATCC 8739, peptide heated at 80 °C for 10 min, no trypsin; for MBC, Control / MIC, Control: E. coli ATCC 8739, untreated peptide.
Data set [3] concerns E. coli ATCC 8739. Briefly: Cytoplasmic membrane depolarization assay. The data set is classed as cell-based. To be noted: E. coli ATCC 8739, membrane depolarisation. The method, boiled down: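 E. coli ATCC 8739 washed twice and resuspended to OD600 0.05 in 5 mM HEPES (pH 7.4) with 20 mM glucose and 100 mM KCl. Cells incubated 1 h in the dark with Disc3(5) solution (20 µM). Baseline read every 1 min for 5 min ([…]/em 645 nm). Peptide at various concentrations or melittin control then added; read every 1 min for 15 min.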

A further data set in a line: LPS-binding assay. As to conditions: BC displacement, peptide 0.5-32 μM. The procedure, abridged:
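BODIPY-TR cadaverine displacement: LPS (25 µg/mL) preincubated with BC dye (2.5 µg/mL) for 4 h at room temperature. Peptides, with melittin as positive control, prepared at 0.5–32 µM in Tris–HCl pH 7.4 and combined with LPS–BC mixture for 1 h at 37 °C. Fluorescence read at ex 590/em 645 nm; triplicates, independent experiments.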

Data set [4] concerns E. coli ATCC 8739. Briefly: Salts and serum sensitivity. The data set is classed as cell-based. To be noted: for MIC, NH4+: E. coli ATCC 8739, 6 μM NH4Cl; for MIC, Zn2+: E. coli ATCC 8739, 8 mM ZnCl2; for MBC, Serum 10% / MIC, Serum 10%: E. coli ATCC 8739, 10% FBS.
Data set [5] has as its system Wax Moth Larvae (Galleria mellonella). The data set is described as follows: In vivo toxicity in larvae. To be noted: uninfected larvae, 4 × MIC of peptide 7, five-day observation. The method, boiled down: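 Uninfected Galleria mellonella larvae (250 ± 20 mg), ten per group, given test compound at 4 × MIC; PBS as vehicle-only group. Kept at 24 °C and survival scored every 24 h for five days.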

The mark [6] stands for this setting: E. coli ATCC 8739, 2.5 mM CaCl2.

In brackets after ≈: the same amount, converted by molar mass. Non-standard residues stand in square brackets, D forms with d. Residues, ends and D or L forms follow the SMILES beside them. hArg = N=C(N)NCCCC[C@H](N)C(=O)O

`CO/N=C(\C(=O)N[C@@H]1C(=O)N2C(C(=O)O)=C(COC(C)=O)CS[C@H]12)c1csc(N)n1` [Cefotaxime]: in the data set with E. coli ATCC 8739 [1] (twenty passages (twenty days)), the “fold increase in MIC” value was found to be 32 fold. In addition, the MIC in the data set with E. coli ATCC 8739 [1] was determined as 1 µM (≈ 0.455 µg/mL).
Take `CNC(C)C1CCC(N)C(OC2C(N)CC(N)C(OC3OCC(C)(O)C(NC)C3O)C2O)O1` (stereo not drawn) [Gentamicin]: the “fold increase in MIC” value in the data set on E. coli ATCC 8739 [1] (twenty passages (twenty days)) is recorded as 32 fold. Besides, the MIC with E. coli ATCC 8739 [1] amounted to 2 µM (≈ 0.955 µg/mL).
Consider `CC[C@H](C)[C@H](NC(=O)CN)C(=O)NCC(=O)N[C@@H](C)C(=O)N[C@H](C(=O)N[C@@H](CC(C)C)C(=O)N[C@@H](CCCCN)C(=O)N[C@H](C(=O)N[C@@H](CC(C)C)C(=O)N[C@H](C(=O)N[C@H](C(=O)NCC(=O)N[C@@H](CC(C)C)C(=O)N1CCC[C@H]1C(=O)N[C@@H](C)C(=O)N[C@@H](CC(C)C)C(=O)N[C@H](C(=O)N[C@@H](CO)C(=O)N[C@@H](Cc1c[nH]c2ccccc12)C(=O)N[C@H](C(=O)N[C@@H](CCCCN)C(=O)N[C@@H](CCCNC(=N)N)C(=O)N[C@@H](CCCCN)C(=O)N[C@@H](CCCNC(=N)N)C(=O)N[C@@H](CCC(N)=O)C(=O)N[C@@H](CCC(N)=O)C(N)=O)[C@@H](C)CC)[C@@H](C)CC)[C@@H](C)O)[C@@H](C)O)C(C)C)C(C)C` [Melittin], for which the “fold increase of MIC and MBC values” with E. coli ATCC 8739 [2] (E. coli ATCC 8739, 0.25 mg/mL trypsin) is on record as 32 fold. For the same molecule, in the data set on E. coli ATCC 8739 [2], the MIC, 80 °C amounted to 2 µM (≈ 5.69 µg/mL); the MBC, Control amounted to 2 µM (≈ 5.69 µg/mL); the MIC, Control was found to be 2 µM (≈ 5.69 µg/mL). Also, in the data set on E. coli ATCC 8739 [3], the “concentration at maximum Disc3(5) fluorescence” value was 2 µM and the “incubation time to maximum Disc3(5) fluorescence” value amounted to 3 min. The “concentration at which LPS-binding affinity peaked” value in the data set “LPS-binding assay” stood at 16 µM.
Take `CCn1cc(C(=O)O)c(=O)c2cc(F)c(N3CCNCC3)cc21` [Norfloxacin]: the “fold increase in MIC” value in the data set on E. coli ATCC 8739 [1] (twenty passages (twenty days)) was 512 fold. In addition, the MIC in the data set with E. coli ATCC 8739 [1] worked out at 0.25 µM (≈ 0.0798 µg/mL).
As for `C[C@H](NC(=O)[C@H](Cc1c[nH]c2ccccc12)NC(=O)CNC(=O)[C@H](CCCNC(=N)N)NC(=O)[C@H](Cc1c[nH]c2ccccc12)NC(=O)[C@H](Cc1c[nH]c2ccccc12)NC(=O)[C@H](CO)NC(=O)[C@H](CO)NC(=O)[C@H](Cc1c[nH]c2ccccc12)NC(=O)CN)C(=O)N[C@@H](CCCCN)C(=O)N[C@@H](Cc1c[nH]c2ccccc12)C(=O)N[C@@H](C)C(=O)N[C@@H](CO)C(=O)N[C@@H](CCCCN)C(=O)NCC(=O)N[C@@H](Cc1c[nH]c2ccccc12)C(=O)NCC(=O)N[C@@H](CCCCN)C(N)=O` [Peptide 6, [Trp^2,5,6,9,12,17]-des-(Asp20-Cys37)-E2P] (H-GWSSWWRGWAKWASKGWGK-NH2), in the data set with E. coli ATCC 8739 [4], the MIC, NH4+ came to 4 µM; the MIC, Zn2+ is 4 µM; the MBC, Serum 10% came out at 4 µM; the MIC, Serum 10% came out at 4 µM. Besides, in the data set with E. coli ATCC 8739 [4] (E. coli ATCC 8739, 1 mM MgCl2), the MBC, Mg2+ is 32 µM and the MIC, Mg2+ was determined as 32 µM. Besides, in the data set with E. coli ATCC 8739 [4] (E. coli ATCC 8739, 20% FBS), the MBC, Serum 20% stood at 8 µM and the MIC, Serum 20% was 8 µM.
In the case of `CC[C@H](C)[C@H](NC(=O)[C@H](CO)NC(=O)[C@H](CO)NC(=O)[C@H](Cc1ccccc1)NC(=O)CN)C(=O)N[C@@H](Cc1ccccc1)C(=O)N[C@@H](CCCCNC(=N)N)C(=O)NCC(=O)N[C@H](C(=O)N[C@@H](C)C(=O)N[C@@H](CCCCNC(=N)N)C(=O)N[C@@H](Cc1ccccc1)C(=O)N[C@@H](C)C(=O)N[C@@H](CO)C(=O)N[C@@H](CCCCNC(=N)N)C(=O)NCC(=O)N[C@@H](CC(C)C)C(=O)NCC(=O)N[C@@H](CCCCNC(=N)N)C(N)=O)C(C)C` [Peptide 7, [hArg^7,11,15,19]-des-(Asp20-Cys37)-E2P] (H-GFSSIF[hArg]GVA[hArg]FAS[hArg]GLG[hArg]-NH2), in the data set with E. coli ATCC 8739 [2], the MIC, 80 °C was determined as 2 µM (≈ 4.19 µg/mL); the MBC, Control worked out at 2 µM (≈ 4.19 µg/mL); the MIC, Control is 2 µM (≈ 4.19 µg/mL). Moreover, the “MIC, Fe3+” value with E. coli ATCC 8739 [4] (E. coli ATCC 8739, 4 μM FeCl3) was 2 µM. Moreover, in the data set with E. coli ATCC 8739 [4], the MIC, NH4+ came out at 2 µM; the MIC, Zn2+ was found to be 4 µM; the MBC, Serum 10% was 4 µM; the MIC, Serum 10% came out at 4 µM. Moreover, the MIC, K+ in the data set on E. coli ATCC 8739 [4] (E. coli ATCC 8739, 0.5 mM KCl) amounted to 2 µM. The MIC, Mg2+ in the data set on E. coli ATCC 8739 [4] (E. coli ATCC 8739, 1 mM MgCl2) is 8 µM. In the data set with E. coli ATCC 8739 [4] (setting [6]), the MBC, Ca2+ came to 64 µM and the MIC, Ca2+ worked out at 64 µM. Also, in data set [5], the “effect on survival of larvae (toxicity)” value was “did not affect the survival of the larvae”.
Regarding `CO[C@H]1/C=C/O[C@@]2(C)Oc3c(C)c(O)c4c(O)c(c(/C=N/N5CCN(C)CC5)c(O)c4c3C2=O)NC(=O)/C(C)=C\C=C\[C@H](C)[C@H](O)[C@@H](C)[C@@H](O)[C@@H](C)[C@H](OC(C)=O)[C@@H]1C` [Rifampicin], the “fold increase in MIC” value with E. coli ATCC 8739 [1] (within five passages) is 512 fold. Besides, in the data set on E. coli ATCC 8739 [1], inhibition of growth (MIC) required 8 µM (≈ 6.58 µg/mL).

What is called MIC is the smallest concentration in the dilution series that meets the test's criterion for growth inhibition. A higher MIC goes with a need for much substance.
